Experiments:
Format in all cases: functional
Details in all cases: read-out: Activity
NCI-H322M = assay: Growth inhibition of human NCI-H322M cells assessed as cell growth at 10 uM incubated for 48 hrs by sulforhodamine B assay relative to control
In short: (§1)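 Submitted to the NCI Developmental Therapeutics Program for the NCI60 human tumour cell line panel. First screen at a single 10 µM concentration. Read-out is growth relative to untreated control cells set at 100%.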

RPMI-8226 = assay: Growth inhibition of human RPMI-8226 cells assessed as cell growth at 10 uM incubated for 48 hrs by sulforhodamine B assay relative to control
In short: (§2)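 Run by the NCI Developmental Therapeutics Program as part of its 60-line human tumour panel. Each compound tested at a single 10 µM dose. Growth expressed as % relative to untreated control cells (100%).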

OVCAR-5 = assay: Growth inhibition of human OVCAR-5 cells assessed as cell growth at 10 uM incubated for 48 hrs by sulforhodamine B assay relative to control; in short: as §2
HOP-92 = assay: Growth inhibition of human HOP-92 cells assessed as cell growth at 10 uM incubated for 48 hrs by sulforhodamine B assay relative to control; in short: as §1
MDA-MB-435 = assay: Growth inhibition of human MDA-MB-435 cells assessed as cell growth at 10 uM incubated for 48 hrs by sulforhodamine B assay relative to control; in short: as §1
A549 = assay: Growth inhibition of human A549/ATCC cells assessed as cell growth at 10 uM incubated for 48 hrs by sulforhodamine B assay relative to control
In short: (§3)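 NCI Developmental Therapeutics Program NCI60 panel. Compounds that were active in the 10 µM one-dose screen went on to dose–response testing. Growth at each concentration is expressed relative to untreated control (100%). GI50 (concentration giving 50% of maximal inhibition of proliferation) and TGI (concentration giving total growth inhibition) were derived from the curves.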

SF-295 = assay: Growth inhibition of human SF-295 cells assessed as cell growth at 10 uM incubated for 48 hrs by sulforhodamine B assay relative to control; in short: as §2
MDA-MB-468 = assay: Growth inhibition of human MDA-MB-468 cells assessed as cell growth at 10 uM incubated for 48 hrs by sulforhodamine B assay relative to control; in short: as §1
SK-MEL-28 = assay: Growth inhibition of human SK-MEL-28 cells assessed as cell growth at 10 uM incubated for 48 hrs by sulforhodamine B assay relative to control; in short: as §2
SF-539 = assay: Growth inhibition of human SF-539 cells assessed as cell growth at 10 uM incubated for 48 hrs by sulforhodamine B assay relative to control; in short: as §2
CCRF-CEM = assay: Growth inhibition of human CCRF-CEM cells assessed as cell growth at 10 uM incubated for 48 hrs by sulforhodamine B assay relative to control; in short: as §3
Hs-578T = assay: Growth inhibition of human Hs-578T cells assessed as cell growth at 10 uM incubated for 48 hrs by sulforhodamine B assay relative to control; in short: as §1
OVCAR-4 = assay: Growth inhibition of human OVCAR-4 cells assessed as cell growth at 10 uM incubated for 48 hrs by sulforhodamine B assay relative to control; in short: as §2
MCF7 = assay: Growth inhibition of human MCF7 cells assessed as cell growth at 10 uM incubated for 48 hrs by sulforhodamine B assay relative to control; in short: as §1
OVCAR-8 = assay: Growth inhibition of human OVCAR-8 cells assessed as cell growth at 10 uM incubated for 48 hrs by sulforhodamine B assay relative to control; in short: as §2
T47D = assay: Growth inhibition of human T47D cells assessed as cell growth at 10 uM incubated for 48 hrs by sulforhodamine B assay relative to control; in short: as §2
HCC 2998 = assay: Growth inhibition of human HCC 2998 cells assessed as cell growth at 10 uM incubated for 48 hrs by sulforhodamine B assay relative to control; in short: as §3
COLO 205 = assay: Growth inhibition of human COLO 205 cells assessed as cell growth at 10 uM incubated for 48 hrs by sulforhodamine B assay relative to control; in short: as §3
OVCAR-3 = assay: Growth inhibition of human OVCAR-3 cells assessed as cell growth at 10 uM incubated for 48 hrs by sulforhodamine B assay relative to control; in short: as §2
PC-3 = assay: Growth inhibition of human PC-3 cells assessed as cell growth at 10 uM incubated for 48 hrs by sulforhodamine B assay relative to control; in short: as §2
K562 = assay: Growth inhibition of human K562 cells assessed as cell growth at 10 uM incubated for 48 hrs by sulforhodamine B assay relative to control; in short: as §1
ACHN = assay: Growth inhibition of human ACHN cells assessed as cell growth at 10 uM incubated for 48 hrs by sulforhodamine B assay relative to control
In short: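 NCI Developmental Therapeutics Program NCI60 human tumour cell line panel, one-dose primary screen with every compound at 10 µM. Growth is expressed as % of untreated control cells (100%).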

DU-145 = assay: Growth inhibition of human DU-145 cells assessed as cell growth at 10 uM incubated for 48 hrs by sulforhodamine B assay relative to control; in short: as §3
U-251 = assay: Growth inhibition of human U-251 cells assessed as cell growth at 10 uM incubated for 48 hrs by sulforhodamine B assay relative to control; in short: as §2
NCI-H23 = assay: Growth inhibition of human NCI-H23 cells assessed as cell growth at 10 uM incubated for 48 hrs by sulforhodamine B assay relative to control; in short: as §1
MDA-MB-231 = assay: Growth inhibition of human MDA-MB-231 cells assessed as cell growth at 10 uM incubated for 48 hrs by sulforhodamine B assay relative to control; in short: as §1
SF-268 = assay: Growth inhibition of human SF-268 cells assessed as cell growth at 10 uM incubated for 48 hrs by sulforhodamine B assay relative to control; in short: as §2
UACC-62 = assay: Growth inhibition of human UACC-62 cells assessed as cell growth at 10 uM incubated for 48 hrs by sulforhodamine B assay relative to control; in short: as §2
IGROV-1 = assay: Growth inhibition of human IGROV-1 cells assessed as cell growth at 10 uM incubated for 48 hrs by sulforhodamine B assay relative to control; in short: as §1
LOX IMVI = assay: Growth inhibition of human LOX IMVI cells assessed as cell growth at 10 uM incubated for 48 hrs by sulforhodamine B assay relative to control; in short: as §1
NCI/ADR-RES = assay: Growth inhibition of human NCI/ADR-RES cells assessed as cell growth at 10 uM incubated for 48 hrs by sulforhodamine B assay relative to control; in short: as §1
SW-620 = assay: Growth inhibition of human SW-620 cells assessed as cell growth at 10 uM incubated for 48 hrs by sulforhodamine B assay relative to control; in short: as §2

Structure (SMILES)	growth at 10 µM (NCI-H322M)	growth at 10 µM (RPMI-8226)	growth at 10 µM (OVCAR-5)	growth at 10 µM (HOP-92)	growth at 10 µM (MDA-MB-435)	growth at 10 µM (A549)	growth at 10 µM (SF-295)	growth at 10 µM (SK-MEL-28)	growth at 10 µM (SF-539)	growth at 10 µM (CCRF-CEM)	growth at 10 µM (Hs-578T)	growth at 10 µM (OVCAR-4)	growth at 10 µM (MCF7)	growth at 10 µM (OVCAR-8)	growth at 10 µM (T47D)	growth at 10 µM (HCC 2998)	growth at 10 µM (OVCAR-3)	growth at 10 µM (PC-3)	growth at 10 µM (K562)	growth at 10 µM (ACHN)	also measured
Nc1c(C(=O)Nc2ccccc2)sc2nc3c(cc12)CN(Cc1ccccc1)CC3	62%	72%	70%	13%	34%	55%	36%	63%	9%	84%	-11%	11%	53%	59%	58%	76%	52%	70%	48%	37%	growth at 10 µM (MDA-MB-468): 58%; growth at 10 µM (COLO 205): 66%; growth at 10 µM (DU-145): 57%; growth at 10 µM (U-251): 56%; growth at 10 µM (NCI-H23): 63%; growth at 10 µM (MDA-MB-231): 37%; growth at 10 µM (SF-268): 38%; growth at 10 µM (UACC-62): 57%; growth at 10 µM (IGROV-1): 74%; growth at 10 µM (LOX IMVI): 51%; growth at 10 µM (NCI/ADR-RES): 56%; growth at 10 µM (SW-620): 63%
Cc1cc(C)c(NC(=O)c2sc3nc4c(cc3c2N)CN(Cc2ccccc2)CC4)c(C)c1	47%	13%	54%	12%	-11%	25%	8%	46%	-11%	12%	15%	44%	8%	30%	12%	30%	5%	25%	13%	40%	growth at 10 µM (MDA-MB-468): 10%; growth at 10 µM (DU-145): -12%; growth at 10 µM (U-251): 26%; growth at 10 µM (NCI-H23): 27%; growth at 10 µM (MDA-MB-231): 38%; growth at 10 µM (SF-268): 42%; growth at 10 µM (UACC-62): 37%; growth at 10 µM (IGROV-1): 42%; growth at 10 µM (LOX IMVI): 29%; growth at 10 µM (NCI/ADR-RES): -18%; growth at 10 µM (SW-620): 13%
COc1cccc(NC(=O)c2sc3nc4c(cc3c2N)CN(Cc2ccccc2)CC4)c1	71%	83%	71%	23%	3%	22%	21%	27%	-18%	76%	5%	13%	21%	28%	39%	49%	46%	54%	16%	14%	growth at 10 µM (MDA-MB-468): 30%; growth at 10 µM (COLO 205): 44%; growth at 10 µM (DU-145): 32%; growth at 10 µM (U-251): 21%; growth at 10 µM (NCI-H23): 43%; growth at 10 µM (MDA-MB-231): 54%; growth at 10 µM (SF-268): 18%; growth at 10 µM (UACC-62): 31%; growth at 10 µM (IGROV-1): 67%; growth at 10 µM (LOX IMVI): 27%; growth at 10 µM (NCI/ADR-RES): 28%; growth at 10 µM (SW-620): 30%
Cc1cccc(NC(=O)c2sc3nc4c(cc3c2N)C(=O)CCC4)c1	37.2%	22%	32%	35%	-65%	23%	7%	34%	-61%	24%	-7%	21%	16%	37%	29%	25%	-22%	20%	16%	25%	growth at 10 µM (COLO 205): -21%; growth at 10 µM (DU-145): 6%; growth at 10 µM (U-251): 6%; growth at 10 µM (NCI-H23): 28%; growth at 10 µM (MDA-MB-231): 20%; growth at 10 µM (SF-268): 33%; growth at 10 µM (UACC-62): 14%; growth at 10 µM (IGROV-1): -4.52%; growth at 10 µM (LOX IMVI): 24%; growth at 10 µM (NCI/ADR-RES): 5%; growth at 10 µM (SW-620): 21%

— ChEMBL document CHEMBL4715736, “Identification of anticancer agents based on the thieno[2,3-b]pyridine and 1H-pyrazole molecular scaffolds” (2016)
